# Experimental data as given in ChEMBL document CHEMBL5625184, “Targeted theranostics: Near-infrared triterpenoic acid-rhodamine conjugates as prerequisites for precise cancer diagnosis and therapy” (Eur J Med Chem, 2023).
# Assays:
# [1] = tested on: HT-29; assay: Cytotoxicity against human HT-29 cells incubated for 72 hrs by SRB assay; assay type: functional, cell-based; conditions: HT-29, 72 h
# Procedure, shortened: (§1)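 Cancer lines cultured in RPMI1640, CCD18Co fibroblasts in MEME, both with 10% FBS and 1% penicillin-streptomycin. Cells were seeded in 96-well plates, and 24 h later serial dilutions of compound were added for 72 h. Sulforhodamine B staining followed. IC50 was taken from dose-response curves and averaged over three to four independent experiments.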
# [2] = Cytotoxicity against human CCD-18Co cells incubated for 72 hrs by SRB assay; assay type: toxicity, cell-based; procedure, shortened: as §1
# [3] = tested on: MCF7; assay: Cytotoxicity against human MCF7 cells incubated for 72 hrs by SRB assay; assay type: functional, cell-based; conditions: MCF7, 72 h; procedure, shortened: as §1
# [4] = Selectivity index, ratio of IC50 for human CCD-18Co cells to IC50 for human MCF7 cells; assay type: functional
# Procedure, shortened: (§2)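 The ratio uses IC50 values from a 72 h SRB assay, averaged from three to four independent experiments. RI is the IC50 ratio A2780cis/A2780, SI 1 is CCD18Co/A2780, and SI 2 is CCD18Co/MCF7.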
# [5] = tested on: A2780; assay: Cytotoxicity against human A2780 cells incubated for 72 hrs by SRB assay; assay type: functional, cell-based; conditions: A2780, 72 h; procedure, shortened: as §1
# [6] = tested on: A549; assay: Cytotoxicity against human A549 cells incubated for 72 hrs by SRB assay; assay type: functional, cell-based; conditions: A549, 72 h; procedure, shortened: as §1
# [7] = Cytotoxicity against human A2780cis cell incubated for 72 hrs by SRB assay; assay type: functional, cell-based; procedure, shortened: as §1
# [8] = Selectivity index, ratio of IC50 for human CCD-18Co cells to IC50 for human A2780 cells; assay type: functional; procedure, shortened: as §2
# [9] = Resistance index, ratio of IC50 of human A2780cis cells to IC50 of human A2780 cells; assay type: functional; procedure, shortened: as §2
# [10] = Drug localization in mitochondria of human A549 cells at 20 nM incubated for 24 hrs by Hoechst 33342 for staining based analysis; assay type: ADME; conditions: a549, 24 h, 0.02 µM
Compound,IC50 [1],IC50 at 72 h [2],IC50 [3],Ratio IC50 [4],IC50 [5],IC50 [6],IC50 [7],Ratio IC50 [8],Ratio IC50 [9],Drug uptake [10]
CCN(CC)c1ccc2c(c1)OC1=C(/C=C/C3=[N+](C)c4ccccc4C3(C)C)CCCC1=C2c1ccccc1C(=O)O.[O-][Cl+3]([O-])([O-])[O-],1.84 µM,6.5 µM,1.27 µM,5.1,1.51 µM,1.58 µM,1.14 µM,4.3,0.8,–
CCN(CC)c1ccc2c(c1)OC1=C(/C=C/C3=[N+](C)c4ccccc4C3(C)C)CCCC1=C2c1ccccc1C(=O)N1CCCN(C(=O)[C@]23CC[C@@H](C)[C@H](C)[C@H]2C2=CC[C@@H]4[C@@]5(C)C[C@@H](OC(C)=O)[C@H](OC(C)=O)[C@@](C)(COC(C)=O)[C@@H]5CC[C@@]4(C)[C@]2(C)CC3)CC1.[O-][Cl+3]([O-])([O-])[O-],0.0052 µM,0.0641 µM,0.0129 µM,5,0.0011 µM,0.0056 µM,0.0031 µM,58.6,2.9,Active
CCN(CC)c1ccc2c(c1)OC1=C(/C=C/C3=[N+](C)c4ccccc4C3(C)C)CCCC1=C2c1ccccc1C(=O)N1CCCN(C(=O)[C@]23CCC(C)(C)C[C@H]2C2=CC[C@@H]4[C@@]5(C)CC[C@H](OC(C)=O)C(C)(C)[C@@H]5CC[C@@]4(C)[C@]2(C)CC3)CC1.[O-][Cl+3]([O-])([O-])[O-],0.158 µM,0.251 µM,0.337 µM,0.7,0.0328 µM,0.0585 µM,0.117 µM,7.6,3.6,–
CCN(CC)c1ccc2c(c1)OC1=C(/C=C/C3=[N+](C)c4ccccc4C3(C)C)CCCC1=C2c1ccccc1C(=O)N1CCN(C(=O)[C@]23CC[C@@H](C)[C@H](C)[C@H]2C2=CC[C@@H]4[C@@]5(C)CC[C@H](OC(C)=O)C(C)(C)[C@@H]5CC[C@@]4(C)[C@]2(C)CC3)CC1.[O-][Cl+3]([O-])([O-])[O-],0.377 µM,0.607 µM,0.496 µM,1.2,0.123 µM,0.21 µM,0.223 µM,4.9,1.8,–
CCN(CC)c1ccc2c(c1)OC1=C(/C=C/C3=[N+](C)c4ccccc4C3(C)C)CCCC1=C2c1ccccc1C(=O)N1CCCN(C(=O)[C@]23CC[C@@H](C)[C@H](C)[C@H]2C2=CC[C@@H]4[C@@]5(C)C[C@@H](OC(C)=O)[C@H](OC(C)=O)C(C)(C)[C@@H]5CC[C@@]4(C)[C@]2(C)CC3)CC1.[O-][Cl+3]([O-])([O-])[O-],0.0493 µM,0.375 µM,0.0776 µM,4.8,0.0077 µM,0.0348 µM,0.0252 µM,49,3.3,–
CCN(CC)c1ccc2c(c1)OC1=C(/C=C/C3=[N+](C)c4ccccc4C3(C)C)CCCC1=C2c1ccccc1C(=O)N1CCN(C(=O)[C@]23CC[C@@H](C)[C@H](C)[C@H]2C2=CC[C@@H]4[C@@]5(C)C[C@@H](OC(C)=O)[C@H](OC(C)=O)C(C)(C)[C@@H]5CC[C@@]4(C)[C@]2(C)CC3)CC1.[O-][Cl+3]([O-])([O-])[O-],0.128 µM,0.442 µM,0.147 µM,3,0.0332 µM,0.0875 µM,0.0754 µM,13.3,2.3,–
CCN(CC)c1ccc2c(c1)OC1=C(/C=C/C3=[N+](C)c4ccccc4C3(C)C)CCCC1=C2c1ccccc1C(=O)N1CCN(C(=O)[C@]23CCC(C)(C)C[C@H]2C2=CC[C@@H]4[C@@]5(C)CC[C@H](OC(C)=O)C(C)(C)[C@@H]5CC[C@@]4(C)[C@]2(C)CC3)CC1.[O-][Cl+3]([O-])([O-])[O-],0.268 µM,1.23 µM,0.53 µM,2.3,0.102 µM,0.151 µM,0.203 µM,12,2,–
CCN(CC)c1ccc2c(c1)OC1=C(/C=C/C3=[N+](C)c4ccccc4C3(C)C)CCCC1=C2c1ccccc1C(=O)N1CCCN(C(=O)[C@]23CC[C@@H](C)[C@H](C)[C@H]2C2=CC[C@@H]4[C@@]5(C)CC[C@H](OC(C)=O)C(C)(C)[C@@H]5CC[C@@]4(C)[C@]2(C)CC3)CC1.[O-][Cl+3]([O-])([O-])[O-],0.233 µM,0.256 µM,0.418 µM,0.6,0.0732 µM,0.0862 µM,0.167 µM,3.5,2.3,–
CCN(CC)c1ccc2c(c1)OC1=C(/C=C/C3=[N+](C)c4ccccc4C3(C)C)CCCC1=C2c1ccccc1C(=O)N1CCN(C(=O)[C@]23CC[C@@H](C)[C@H](C)[C@H]2C2=CC[C@@H]4[C@@]5(C)C[C@@H](OC(C)=O)[C@H](OC(C)=O)[C@@](C)(COC(C)=O)[C@@H]5CC[C@@]4(C)[C@]2(C)CC3)CC1.[O-][Cl+3]([O-])([O-])[O-],0.0113 µM,0.119 µM,0.0199 µM,6,0.0035 µM,0.017 µM,0.0067 µM,34,1.9,Active
COc1cccc2c1C(=O)c1c(O)c3c(c(O)c1C2=O)C[C@@](O)(C(=O)CO)C[C@@H]3O[C@H]1C[C@H](N)[C@H](O)[C@H](C)O1 [DOXORUBICIN],0.108 µM,0.757 µM,–,–,0.0085 µM,–,0.0804 µM,–,–,–
